The source made the active and inactive calls. No cut-off for these calls is given here.
Legend:
[1] = molecular target: T1, Topoisomerase I (Bos taurus) (UniProt Q2HPH0); assay: Inhibition of calf thymus TOP1-mediated relaxation of supercoiled pBR322 DNA at 25 uM after 30 mins by agarose gel electrophoresis relative to camptothecin
T1 sequence (whole entry): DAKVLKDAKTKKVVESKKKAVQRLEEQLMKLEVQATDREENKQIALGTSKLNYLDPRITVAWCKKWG
Procedure, shortened: (§1)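 0.5 µg supercoiled pBR322 in buffer (10 mM Tris-HCl pH 7.5, 50 mM KCl, 5 mM MgCl2, BSA, DTT) with 1 unit calf thymus TOP1, with or without compound (0.2-125 µM), 30 min at 37 C. Run on 0.8% agarose/TBE at 4.6 V/cm for 1.5 h, gel red stained. Activity graded in bands (e.g. +++ 81-120%). At least two independent repeats.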

HCT-116 [2] = assay: Cytotoxicity against human HCT116 cells assessed as growth inhibition after 72 hrs by MTT assay; type: functional; details: HCT-116, 72 h
Procedure, shortened: (§2)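 Five-dose MTT growth assay, compounds predissolved in DMSO, 72 h exposure at 37 C. Cells kept in RPMI-1640 or DMEM, 37 C, 5% CO2, passage 3-6. MTT (1 mg/mL in PBS) added for 4 h, formazan dissolved in DMSO, OD 570 nm. GI50 (50% growth inhibition) by nonlinear regression. Means ± SD, at least three repeats.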

CCRF-CEM = assay: Cytotoxicity against human CCRF-CEM cells assessed as growth inhibition after 72 hrs by MTT assay; type: functional; procedure, shortened: as §2
A549 = assay: Cytotoxicity against human A549 cells assessed as growth inhibition after 72 hrs by MTT assay; type: functional; details: A549, 72 h; procedure, shortened: as §2
Huh-7 = assay: Cytotoxicity against human HuH7 cells assessed as growth inhibition after 72 hrs by MTT assay; type: functional; details: Huh-7, 72 h; procedure, shortened: as §2
DU-145 = assay: Cytotoxicity against human DU145 cells assessed as growth inhibition after 72 hrs by MTT assay; type: functional; details: DU-145, 72 h; procedure, shortened: as §2
DNA [3] = assay: Induction of unwinding effect of Escherichia coli relaxed pBR322 DNA at 1 to 9 uM preincubated with DNA for 10 mins followed by excess calf thymus TOP1 addition and measured after 30 mins by agarose gel electrophoresis; type: nucleic-acid assay
Procedure, shortened: (§3)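 Compound (1, 3, 9 µM) preincubated with pBR322 DNA, supercoiled or relaxed, at room temperature for 10 min. Excess TOP1 then added and incubated 30 min at 37 C. Stopped with SDS/proteinase K. Ethidium bromide (0.3-1.2 mg/L) as positive control. Run on 0.8% agarose in TBE at 4.6 V/cm for 1.5 h, stained with gel red, UV visualized.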

DNA [4] = assay: Induction of unwinding effect of Escherichia coli supercoiled pBR322 DNA at 1 to 9 uM preincubated with DNA for 10 mins followed by excess calf thymus TOP1 addition and measured after 30 mins by agarose gel electrophoresis; type: nucleic-acid assay; procedure, shortened: as §3
[5] = molecular target: T1, Topoisomerase I (Bos taurus); assay: Inhibition of calf thymus TOP1-mediated relaxation of supercoiled pBR322 DNA after 30 mins by agarose gel electrophoresis; procedure, shortened: as §1
[6] = molecular target: T1, Topoisomerase I (Bos taurus); assay: Inhibition of calf thymus TOP1-mediated relaxation of supercoiled pBR322 DNA at 125 uM after 30 mins by agarose gel electrophoresis relative to control; procedure, shortened: as §1
HCT-116 [7] = assay: Induction of apoptosis in human HCT116 cells assessed as early apoptotic cells at 1 uM after 12 hrs by annexin V-FITC/propidium iodide staining-based flow cytometric method (reference value: 0.47 to 1.19%); type: functional
HCT-116 [8] = assay: Induction of apoptosis in human HCT116 cells assessed as late apoptotic cells at 1 uM after 12 hrs by annexin V-FITC/propidium iodide staining-based flow cytometric method (reference value: 0.34 to 0.81%); type: functional
HCT-116 [9] = assay: Induction of apoptosis in human HCT116 cells assessed as viable cells at 1 uM after 12 hrs by annexin V-FITC/propidium iodide staining-based flow cytometric method (reference value: 97.60 to 98.95%); type: functional; details: HCT-116, 12 h, read-out: Activity
HCT-116 [10] = assay: Induction of apoptosis in human HCT116 cells assessed as early apoptotic cells at 3 uM after 12 hrs by annexin V-FITC/propidium iodide staining-based flow cytometric method (reference value: 0.47 to 1.19%); type: functional
HCT-116 [11] = assay: Induction of apoptosis in human HCT116 cells assessed as late apoptotic cells at 3 uM after 12 hrs by annexin V-FITC/propidium iodide staining-based flow cytometric method (reference value: 0.34 to 0.81%); type: functional
HCT-116 [12] = assay: Induction of apoptosis in human HCT116 cells assessed as viable cells at 3 uM after 12 hrs by annexin V-FITC/propidium iodide staining-based flow cytometric method (reference value: 97.60 to 98.95%); type: functional; details: HCT-116, 12 h, read-out: Activity
HCT-116 [13] = assay: Induction of apoptosis in human HCT116 cells assessed as early apoptotic cells at 9 uM after 12 hrs by annexin V-FITC/propidium iodide staining-based flow cytometric method (reference value: 0.47 to 1.19%); type: functional
HCT-116 [14] = assay: Induction of apoptosis in human HCT116 cells assessed as late apoptotic cells at 9 uM after 12 hrs by annexin V-FITC/propidium iodide staining-based flow cytometric method (reference value: 0.34 to 0.81%); type: functional
HCT-116 [15] = assay: Induction of apoptosis in human HCT116 cells assessed as viable cells at 9 uM after 12 hrs by annexin V-FITC/propidium iodide staining-based flow cytometric method (reference value: 97.60 to 98.95%); type: functional; details: HCT-116, 12 h, read-out: Activity
HCT-116 [16] = assay: Induction of apoptosis in human HCT116 cells after 12 hrs by annexin V-FITC/propidium iodide staining-based flow cytometric method; type: functional, cell-based

Compound | inhibition [1] | Activity (DNA [3]) | Activity (DNA [4]) | inhibition [5] | inhibition [6] | GI50 (HCT-116 [2]) | GI50 (CCRF-CEM) | GI50 (A549) | GI50 (Huh-7) | GI50 (DU-145) | Activity (HCT-116 [7]) | Activity (HCT-116 [8]) | viability at 1 µM (HCT-116 [9]) | Activity (HCT-116 [10]) | Activity (HCT-116 [11]) | viability at 3 µM (HCT-116 [12]) | Activity (HCT-116 [13]) | Activity (HCT-116 [14]) | viability at 9 µM (HCT-116 [15]) | Activity (HCT-116 [16])
O=C1c2ncccc2C(=O)c2c1c(C(=O)OCCN1CCOCC1)c1ccccn21 | > 121% | inactive | inactive | – | – | 11.1 µM | 70.5 µM | 4.52 µM | 14.2 µM | 1.2 µM | – | – | – | – | – | – | – | – | – | –
O=C1c2cccnc2C(=O)c2c1c(C(=O)OCCN1CCCCC1)c1c(Cl)cccn21 | > 121% | Active | Active | – | – | 0.31 µM | 0.39 µM | 0.12 µM | 0.17 µM | 2.52 µM | – | – | – | – | – | – | – | – | – | –
O=C1c2cccnc2C(=O)c2c1c(C(=O)OCCCN1CCCC1)c1c(Cl)cccn21 | < 40% | – | – | – | – | 38.2 µM | 85.3 µM | 24.5 µM | 12.2 µM | 8.32 µM | – | – | – | – | – | – | – | – | – | –
O=C1c2cccnc2C(=O)c2c1c(C(=O)OCCN1CCCCC1)c1c(F)cccn21 | > 121% | inactive | inactive | Dose-dependent effect | 100% | 0.025 µM | 0.38 µM | 0.29 µM | 0.059 µM | 0.091 µM | 2.12% | 2.39% | 95.2% | 1.26% | 10.47% | 86.9% | 2.47% | 38.17% | 57.1% | Dose-dependent effect
CN1CCN(CCOC(=O)c2c3c(n4cccc(F)c24)C(=O)c2ncccc2C3=O)CC1 | 41 to 80% | – | – | – | – | 0.044 µM | 0.45 µM | 0.052 µM | 0.11 µM | 0.029 µM | – | – | – | – | – | – | – | – | – | –
O=C1c2cccnc2C(=O)c2c1c(C(=O)OCCCN1CCCCC1)c1c(F)cccn21 | > 121% | inactive | inactive | Dose-dependent effect | 100% | 0.027 µM | 0.35 µM | 0.072 µM | 0.12 µM | 0.21 µM | 2.14% | 3.98% | 93.4% | 2.5% | 16.74% | 79% | 4.73% | 31.59% | 61.7% | Dose-dependent effect
O=C1c2cccnc2C(=O)c2c1c(C(=O)OCCCN1CCCC1)c1c(F)cccn21 | 41 to 80% | – | – | – | – | 0.029 µM | 0.51 µM | 0.08 µM | 0.11 µM | 0.092 µM | – | – | – | – | – | – | – | – | – | –

Second part, led by results:

inhibition [1] | Activity (DNA [3]) | Activity (DNA [4]) | inhibition [5] | inhibition [6] | Compound | GI50 (HCT-116 [2]) | GI50 (CCRF-CEM) | GI50 (A549) | GI50 (Huh-7) | GI50 (DU-145) | Activity (HCT-116 [7]) | Activity (HCT-116 [8]) | viability at 1 µM (HCT-116 [9]) | Activity (HCT-116 [10]) | Activity (HCT-116 [11]) | viability at 3 µM (HCT-116 [12]) | Activity (HCT-116 [13]) | Activity (HCT-116 [14]) | viability at 9 µM (HCT-116 [15]) | Activity (HCT-116 [16])
< 40% | – | – | – | – | O=C1c2cccnc2C(=O)c2c1c(C(=O)OCCN1CCOCC1)c1c(F)cccn21 | 0.11 µM | 1.1 µM | 0.13 µM | 0.57 µM | 0.23 µM | – | – | – | – | – | – | – | – | – | –
< 40% | – | – | – | – | O=C1c2cccnc2C(=O)c2c1c(C(=O)OCCCN1CCOCC1)c1c(Cl)cccn21 | 19.1 µM | 68.6 µM | 37.5 µM | 28.4 µM | 29.1 µM | – | – | – | – | – | – | – | – | – | –
81 to 120% | inactive | inactive | – | – | CCOC(=O)c1c2c(n3ccc(NC(=O)CCN4CCOCC4)cc13)C(=O)c1ncccc1C2=O | 0.3 µM | 0.6 µM | 9.68 µM | 0.34 µM | 16.4 µM | – | – | – | – | – | – | – | – | – | –
< 40% | – | – | – | – | O=C1c2cccnc2C(=O)c2c1c(C(=O)OCCCN1CCOCC1)c1c(F)cccn21 | 0.038 µM | 0.49 µM | 0.23 µM | 0.13 µM | 0.25 µM | – | – | – | – | – | – | – | – | – | –
41 to 80% | – | – | – | – | CCOC(=O)c1c2c(n3ccc(NC(=O)CCN4CCCC4)cc13)C(=O)c1ncccc1C2=O | 1.9 µM | 0.54 µM | 29.3 µM | 1.8 µM | 0.7 µM | – | – | – | – | – | – | – | – | – | –

Reference: ChEMBL document CHEMBL4152240, “Synthesis, cytotoxicity and structure-activity relationship of indolizinoquinolinedione derivatives as DNA topoisomerase IB catalytic inhibitors” (2018)
